# In ChEMBL document CHEMBL1240447, “Synthesis and bioactivity of sphingosine kinase inhibitors and their novel aspirinyl conjugated analogs” (Eur J Med Chem, 2010):
# Calls of active or inactive are those of the source. No cut-off for these calls is given here.
# Legend:
# A549 = assay: Cytotoxicity against human A549 cells after 72 hrs by SRB assay; format: functional, cell-based; settings: A549, 72 h
# MEF = assay: Cytotoxicity against MEF after 72 hrs by SRB assay; format: cell-based; settings: Mus musculus
# [1] = Cytotoxicity against human U87MG cells after 72 hrs by SRB assay; format: functional, cell-based, U-87MG ATCC; settings: U-87 MG
# [2] = Half life in C3H-HEJ mouse serum at 60 mg/kg, ip up to 16 hrs by HPLC analysis; format: ADME, organism-based; design: dose 60 mg/kg, route intraperitoneal
# [3] = biological target: Sphingosine kinase 1 (Homo sapiens) (UniProt Q9NYA1); assay: Inhibition of Sphingosine kinase 1 in human HeLa cells at >=5 uM pre-incubated for 24 hrs; format: cell-based
# Summary of the method: (§1)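 HeLa cells preincubated 24 h with compound or DMSO; cytosol (100,000g supernatant) at 10 µg protein incubated with 50 µM D-erythro-sphingosine, 200 µM ATP plus [γ-32P]ATP in pH 7.4 Tris buffer, 30 min, 37 °C; S1P resolved by TLC and quantified by scintillation counting; triplicate.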
# [4] = Cytotoxicity against human H441 cells after 72 hrs by SRB assay; format: functional, cell-based; settings: NCI-H441, 72 h
# MDA-MB-231 = assay: Cytotoxicity against human MDA-MB-231 cells after 72 hrs by SRB assay; format: functional, cell-based; settings: MDA-MB-231, 72 h
# MIA PaCa-2 = assay: Cytotoxicity against human MIAPaCa2 cells after 72 hrs by SRB assay; format: functional, cell-based; settings: MIA PaCa-2, 72 h
# HeLa = assay: Cytotoxicity against human HeLa cells after 72 hrs by SRB assay; format: functional, cell-based
# [5] = biological target: Sphingosine kinase 1 (Homo sapiens) (UniProt Q9NYA1); assay: Inhibition of Sphingosine kinase 1 in human HeLa cells at 1.25 uM pre-incubated for 24 hrs; format: cell-based; summary of the method: as §1
# [6] = Cytotoxicity against human MCF10A cells after 72 hrs by SRB assay; format: cell-based; settings: MCF-10A
# NCI-H460 = assay: Cytotoxicity against human H460 cells after 72 hrs by SRB assay; format: functional, cell-based; settings: NCI-H460, 72 h
# Serum [7] = assay: Metabolic stability of the compound in fetal bovine serum assessed as conversion of SKI-1 after 16 hrs by HPLC analysis; format: ADME, cell-free, Bos taurus; settings: cattle
# Summary of the method: (§2)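 Compound in DMSO, 1 mg/mL, added to 5 mL DMEM with 10% FBS (no cells) and shaken at 37 °C; samples at 0, 2, 16 and 72 h filtered and run on C18 HPLC; conjugate remaining and released parent SKI expressed as percentages of peak areas per time point.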
# NCI-H226 = assay: Cytotoxicity against human NCI-H226 cells after 72 hrs by SRB assay; format: functional, cell-based; settings: NCI-H226, 72 h
# [8] = Chemical stability of the compound assessed as compound remaining after 72 hrs by HPLC analysis; format: physicochemical
# Summary of the method: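 Compound in DMSO, 1 mg/mL, added to 5 mL serum-free DMEM (no cells) and shaken at 37 °C; samples taken at 0, 2, 16 and 72 h, filtered and analyzed by C18 HPLC; percentages of parent and conjugate peak areas calculated per time point.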
# Serum [9] = assay: Metabolic stability of the compound in fetal bovine serum assessed as conversion of SKI-2 after 2 hrs by HPLC analysis; format: ADME, cell-free, Bos taurus; settings: cattle; summary of the method: as §2
# [10] = Metabolic stability of the compound in fetal bovine serum assessed as compound remaining after 72 hrs by HPLC analysis; format: ADME, cell-free, Bos taurus; settings: cattle, read-out: Stability; summary of the method: as §2
# Serum [11] = assay: Metabolic stability of the compound in fetal bovine serum assessed as conversion of SKI-2 after 16 hrs by HPLC analysis; format: ADME, cell-free, Bos taurus; settings: cattle; summary of the method: as §2
# Serum [12] = assay: Metabolic stability of the compound in fetal bovine serum assessed as conversion of SKI-2 after 72 hrs by HPLC analysis; format: ADME, cell-free, Bos taurus; settings: cattle; summary of the method: as §2
# Sequence of Sphingosine kinase 1 (Homo sapiens) (Q9NYA1 whole entry): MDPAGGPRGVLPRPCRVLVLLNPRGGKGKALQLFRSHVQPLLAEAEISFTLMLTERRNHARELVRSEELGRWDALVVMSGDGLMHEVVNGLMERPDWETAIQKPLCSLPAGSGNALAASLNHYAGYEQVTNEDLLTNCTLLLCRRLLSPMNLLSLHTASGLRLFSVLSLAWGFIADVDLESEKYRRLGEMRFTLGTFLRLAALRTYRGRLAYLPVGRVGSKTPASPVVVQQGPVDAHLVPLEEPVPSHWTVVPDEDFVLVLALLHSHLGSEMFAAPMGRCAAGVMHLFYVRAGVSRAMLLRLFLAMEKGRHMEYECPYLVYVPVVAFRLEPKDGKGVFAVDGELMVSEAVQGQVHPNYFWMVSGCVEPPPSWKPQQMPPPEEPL
half-life [2] [h],Activity [3],Activity [5],Stability (Serum [7]) [%],Stability [8],Stability (Serum [9]) [%],remaining at 72 h [10] [%],Stability (Serum [11]) [%],Stability (Serum [12]) [%],SMILES,IC50 (A549) [µM],IC50 (MEF) [µM],IC50 [1] [µM],IC50 [4] [µM],IC50 (MDA-MB-231) [µM],IC50 (MIA PaCa-2) [µM],IC50 (HeLa) [µM],IC50 [6] [µM],IC50 (NCI-H460) [µM],IC50 (NCI-H226) [µM]
10,Active,Active,80,Stable,–,–,–,–,CC(=O)Oc1ccccc1C(=O)Oc1ccc2ccccc2c1/C=N/NC(=O)c1cc(-c2ccc3ccccc3c2)n[nH]1,0.9,5.5,1.5,0.6,1.3,1.6,1,2.6,1.2,1.7
7,–,–,–,–,–,–,–,–,O=C(N/N=C/c1c(O)ccc2ccccc12)c1cc(-c2ccc3ccccc3c2)n[nH]1,3.8,5,1,2,4.4,4.8,1,4.1,3.2,5.7
–,Active,Active,–,Stable,15,25,50,75,CC(=O)Oc1ccccc1C(=O)Oc1ccc(Nc2nc(-c3ccc(Cl)cc3)cs2)cc1,5.9,9.4,8.1,5.7,8.4,8.7,11.2,11.3,9.1,6.7
–,–,–,–,–,–,–,–,–,Oc1ccc(Nc2nc(-c3ccc(Cl)cc3)cs2)cc1,7.8,8.9,10.7,8,8.2,7.7,9.1,14.5,9.2,8.6
